In ChEMBL document CHEMBL3352617, “Discovery of 9-(1-phenoxyethyl)-2-morpholino-4-oxo-pyrido[1,2-a]pyrimidine-7-carboxamides as oral PI3Kβ inhibitors, useful as antiplatelet agents” (Bioorg Med Chem Lett, 2014):
Values after ≈ are worked out from the molar mass of the structure shown. Active and inactive are the calls of the source. The rule behind the calls is not given here.

How the values were obtained:
[1] = target: Voltage-gated inwardly rectifying potassium channel KCNH2 (Homo sapiens, UniProt Q12809); test: Inhibition of human ERG channel expressed in CHO cells at 20.4 +/- 2.4 uM by patch clamp assay; assay type: cell-based
Chain of Voltage-gated inwardly rectifying potassium channel KCNH2 (Q12809 whole entry): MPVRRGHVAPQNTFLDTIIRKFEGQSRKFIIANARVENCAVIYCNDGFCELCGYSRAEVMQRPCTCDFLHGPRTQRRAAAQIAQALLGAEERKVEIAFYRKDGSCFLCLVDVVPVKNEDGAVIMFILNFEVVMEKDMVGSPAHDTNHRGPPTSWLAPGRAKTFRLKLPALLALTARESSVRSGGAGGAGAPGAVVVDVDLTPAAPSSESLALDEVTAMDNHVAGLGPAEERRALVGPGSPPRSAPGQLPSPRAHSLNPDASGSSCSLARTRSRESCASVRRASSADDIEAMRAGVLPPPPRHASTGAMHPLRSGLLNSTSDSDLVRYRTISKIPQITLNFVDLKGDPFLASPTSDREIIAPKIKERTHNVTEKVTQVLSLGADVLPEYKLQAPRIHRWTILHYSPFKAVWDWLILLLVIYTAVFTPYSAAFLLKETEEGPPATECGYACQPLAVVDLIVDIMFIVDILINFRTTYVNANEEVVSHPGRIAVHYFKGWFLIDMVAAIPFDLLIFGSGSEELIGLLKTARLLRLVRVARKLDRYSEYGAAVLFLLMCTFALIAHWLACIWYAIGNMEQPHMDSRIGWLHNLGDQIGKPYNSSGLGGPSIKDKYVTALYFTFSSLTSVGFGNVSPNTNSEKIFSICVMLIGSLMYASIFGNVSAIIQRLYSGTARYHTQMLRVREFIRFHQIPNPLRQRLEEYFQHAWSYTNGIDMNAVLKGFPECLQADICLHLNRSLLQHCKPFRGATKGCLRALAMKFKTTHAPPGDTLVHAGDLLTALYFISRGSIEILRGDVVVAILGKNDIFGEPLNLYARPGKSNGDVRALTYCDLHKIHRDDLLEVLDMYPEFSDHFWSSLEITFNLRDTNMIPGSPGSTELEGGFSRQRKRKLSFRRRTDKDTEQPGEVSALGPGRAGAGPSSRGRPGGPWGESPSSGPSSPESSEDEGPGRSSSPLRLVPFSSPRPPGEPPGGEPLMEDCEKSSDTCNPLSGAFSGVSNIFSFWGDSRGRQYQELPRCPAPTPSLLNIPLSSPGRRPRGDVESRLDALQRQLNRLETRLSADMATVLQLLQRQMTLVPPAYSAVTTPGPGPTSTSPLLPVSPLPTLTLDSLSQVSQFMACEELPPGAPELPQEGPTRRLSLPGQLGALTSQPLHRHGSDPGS

[2] = species: Rattus norvegicus; test: Effect on insulin resistance in Sprague-Dawley rat assessed as HOMA-index at maximum compound concentration; assay type: ADME, organism-based; settings: in vivo
In short: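 Sprague-Dawley rats given compound. Relative HOMA insulin resistance index (plasma glucose × plasma insulin) compared with baseline and related to plasma concentration.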

[3] = target: Voltage-dependent L-type calcium channel subunit alpha-1C (Homo sapiens, UniProt Q13936); test: Inhibition of human CACNA1C channel expressed in CHO cells at 20.4 +/- 2.4 uM by patch clamp assay; assay type: cell-based
[4] = target: Voltage-dependent T-type calcium channel subunit alpha-1H (Homo sapiens) (UniProt O95180); test: Inhibition of human Cav3.2 channel expressed in CHO cells at 20.4 +/- 2.4 uM by patch clamp assay; assay type: cell-based
[5] = target: Phosphatidylinositol 4,5-bisphosphate 3-kinase catalytic subunit gamma isoform (Homo sapiens, UniProt P48736); test: Inhibition of human recombinant PI3Kgamma assessed as PIP3 production by AlphaScreen assay
[6] = Fraction unbound in human plasma after 18 hrs at 37 degC after 18 hrs; assay type: ADME, cell-free
In short: (§1)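 Human and dog plasma. Fraction unbound measured by equilibrium dialysis, 18 h at 37 °C, reported as % unbound.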

[7] = test system: Canis familiaris; test: Inhibition of ADP-induced platelet aggregation in iv dosed Beagle dog assessed as blood loss volume; assay type: organism-based, Canis lupus familiaris; settings: in vivo
In short: (§2)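 Anaesthetized dogs in a modified Folts' model. Saline vehicle given first, then consecutive iv doses over 30 min periods (bolus 0.03–1.3 µg/kg plus infusion 0.005–0.24 µg/kg/min). Measured: cyclic flow reductions, bleeding time, blood loss, ex vivo ADP-induced whole blood aggregation (Multiplate), and plasma exposure, related by PKPD.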

[8] = target: Voltage-dependent L-type calcium channel subunit beta-2 (Homo sapiens) (UniProt Q08289); test: Inhibition of human CACNB2 channel expressed in CHO cells at 20.4 +/- 2.4 uM by patch clamp assay; assay type: cell-based
[9] = target: Voltage-dependent calcium channel subunit alpha-2/delta-1 (Homo sapiens) (UniProt P54289); test: Inhibition of human CACNA2D1 channel expressed in CHO cells at 20.4 +/- 2.4 uM by patch clamp assay; assay type: cell-based
[10] = species: Canis familiaris; test: Ex vivo antiplatelet activity in Beagle dog assessed as inhibition of ADP-induced platelet aggregation; assay type: functional, Canis lupus familiaris; in short: as §2
[11] = Solubility of the compound in DMSO/HBSS at pH 7.4; assay type: physicochemical
In short: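 Compound from DMSO stock added to HBSS buffer. Solubility measured at pH 7.4.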

[12] = Oral bioavailability in Beagle dog at 2 umol/kg; assay type: ADME, organism-based, Canis lupus familiaris; settings: in vivo
In short: (§3)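 Fasted male Beagle dogs dosed iv or po (iv N = 5, po N = 4). Plasma concentrations analysed by noncompartmental analysis to give CL, Vss and oral F.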

[13] = target: T1, A-type voltage-gated potassium channel KCND3 (Homo sapiens, UniProt Q9UK17); test: Inhibition of human Kv4.3 channel expressed in CHO cells at 20.4 +/- 2.4 uM by patch clamp assay; assay type: cell-based
T1 sequence (Q9UK17 whole entry): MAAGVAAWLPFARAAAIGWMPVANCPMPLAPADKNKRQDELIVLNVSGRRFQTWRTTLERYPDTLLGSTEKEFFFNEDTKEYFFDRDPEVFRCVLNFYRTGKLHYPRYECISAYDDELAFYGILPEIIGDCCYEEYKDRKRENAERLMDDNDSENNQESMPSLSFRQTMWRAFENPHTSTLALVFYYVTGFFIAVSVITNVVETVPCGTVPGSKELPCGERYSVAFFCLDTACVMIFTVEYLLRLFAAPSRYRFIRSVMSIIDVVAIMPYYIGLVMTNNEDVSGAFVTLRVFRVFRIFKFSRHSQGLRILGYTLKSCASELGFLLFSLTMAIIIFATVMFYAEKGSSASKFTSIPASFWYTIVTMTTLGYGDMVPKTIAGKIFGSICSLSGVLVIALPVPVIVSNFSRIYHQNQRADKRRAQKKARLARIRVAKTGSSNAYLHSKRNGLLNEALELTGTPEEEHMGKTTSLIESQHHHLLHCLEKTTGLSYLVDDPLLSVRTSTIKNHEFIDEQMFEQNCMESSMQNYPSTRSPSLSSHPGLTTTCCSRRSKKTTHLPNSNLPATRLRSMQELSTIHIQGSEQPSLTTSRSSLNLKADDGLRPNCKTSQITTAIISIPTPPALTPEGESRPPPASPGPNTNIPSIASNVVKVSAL

[14] = Antiplatelet activity against human platelet assessed as inhibition of ADP-induced whole blood aggregation by impedance aggregometry
[15] = target: T2, Phosphatidylinositol 4,5-bisphosphate 3-kinase catalytic subunit delta isoform (Homo sapiens, UniProt O00329); test: Inhibition of human recombinant PI3Kdelta assessed as PIP3 production by AlphaScreen assay
T2 sequence (O00329 whole entry): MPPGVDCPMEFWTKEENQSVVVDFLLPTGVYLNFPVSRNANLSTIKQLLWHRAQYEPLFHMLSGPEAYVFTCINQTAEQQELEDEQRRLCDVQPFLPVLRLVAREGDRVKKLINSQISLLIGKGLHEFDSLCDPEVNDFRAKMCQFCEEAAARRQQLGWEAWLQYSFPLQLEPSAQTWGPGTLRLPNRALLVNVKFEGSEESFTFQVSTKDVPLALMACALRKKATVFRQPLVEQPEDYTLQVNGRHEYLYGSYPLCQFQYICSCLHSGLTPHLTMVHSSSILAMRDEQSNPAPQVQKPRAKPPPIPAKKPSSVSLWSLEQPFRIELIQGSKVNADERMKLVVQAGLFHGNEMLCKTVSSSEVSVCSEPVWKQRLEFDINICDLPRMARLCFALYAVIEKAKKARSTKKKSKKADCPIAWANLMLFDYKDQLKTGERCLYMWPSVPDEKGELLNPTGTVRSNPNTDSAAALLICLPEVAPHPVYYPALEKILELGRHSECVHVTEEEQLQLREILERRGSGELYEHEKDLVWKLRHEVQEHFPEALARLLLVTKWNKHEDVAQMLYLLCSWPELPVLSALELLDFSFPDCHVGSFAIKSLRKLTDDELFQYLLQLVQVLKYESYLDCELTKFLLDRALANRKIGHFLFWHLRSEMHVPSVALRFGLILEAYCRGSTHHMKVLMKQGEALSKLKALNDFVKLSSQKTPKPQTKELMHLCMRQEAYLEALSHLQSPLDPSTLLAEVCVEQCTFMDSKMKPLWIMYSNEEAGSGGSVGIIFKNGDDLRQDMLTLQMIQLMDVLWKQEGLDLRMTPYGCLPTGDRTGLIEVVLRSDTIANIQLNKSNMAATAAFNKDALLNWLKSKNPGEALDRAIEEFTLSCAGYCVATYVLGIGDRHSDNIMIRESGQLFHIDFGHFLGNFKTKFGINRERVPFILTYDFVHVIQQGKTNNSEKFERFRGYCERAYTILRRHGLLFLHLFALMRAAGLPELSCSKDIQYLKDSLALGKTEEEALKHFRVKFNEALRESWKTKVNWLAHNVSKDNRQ

[16] = target: Voltage-dependent N-type calcium channel subunit alpha-1B (Homo sapiens) (UniProt Q00975); test: Inhibition of human Cav2.2 channel expressed in CHO cells at 20.4 +/- 2.4 uM by patch clamp assay; assay type: cell-based
[17] = test system: CHO; test: Inhibition of human IKs channel expressed in CHO cells at 20.4 +/- 2.4 uM by patch clamp assay; assay type: cell-based
[18] = Clearance in Beagle dog at 1 umol/kg, iv and 2 umol/kg, po; assay type: ADME, organism-based, Canis lupus familiaris; settings: in vivo; in short: as §3
[19] = Fraction unbound in dog plasma after 18 hrs at 37 degC after 18 hrs; assay type: ADME, cell-free, Canis lupus familiaris; in short: as §1
[20] = target: Sodium channel protein type 5 subunit alpha (Homo sapiens, UniProt Q14524); test: Inhibition of human Nav1.5 channel expressed in CHO cells at 20.4 +/- 2.4 uM by patch clamp assay; assay type: cell-based
Chain of Sodium channel protein type 5 subunit alpha (Q14524 whole entry): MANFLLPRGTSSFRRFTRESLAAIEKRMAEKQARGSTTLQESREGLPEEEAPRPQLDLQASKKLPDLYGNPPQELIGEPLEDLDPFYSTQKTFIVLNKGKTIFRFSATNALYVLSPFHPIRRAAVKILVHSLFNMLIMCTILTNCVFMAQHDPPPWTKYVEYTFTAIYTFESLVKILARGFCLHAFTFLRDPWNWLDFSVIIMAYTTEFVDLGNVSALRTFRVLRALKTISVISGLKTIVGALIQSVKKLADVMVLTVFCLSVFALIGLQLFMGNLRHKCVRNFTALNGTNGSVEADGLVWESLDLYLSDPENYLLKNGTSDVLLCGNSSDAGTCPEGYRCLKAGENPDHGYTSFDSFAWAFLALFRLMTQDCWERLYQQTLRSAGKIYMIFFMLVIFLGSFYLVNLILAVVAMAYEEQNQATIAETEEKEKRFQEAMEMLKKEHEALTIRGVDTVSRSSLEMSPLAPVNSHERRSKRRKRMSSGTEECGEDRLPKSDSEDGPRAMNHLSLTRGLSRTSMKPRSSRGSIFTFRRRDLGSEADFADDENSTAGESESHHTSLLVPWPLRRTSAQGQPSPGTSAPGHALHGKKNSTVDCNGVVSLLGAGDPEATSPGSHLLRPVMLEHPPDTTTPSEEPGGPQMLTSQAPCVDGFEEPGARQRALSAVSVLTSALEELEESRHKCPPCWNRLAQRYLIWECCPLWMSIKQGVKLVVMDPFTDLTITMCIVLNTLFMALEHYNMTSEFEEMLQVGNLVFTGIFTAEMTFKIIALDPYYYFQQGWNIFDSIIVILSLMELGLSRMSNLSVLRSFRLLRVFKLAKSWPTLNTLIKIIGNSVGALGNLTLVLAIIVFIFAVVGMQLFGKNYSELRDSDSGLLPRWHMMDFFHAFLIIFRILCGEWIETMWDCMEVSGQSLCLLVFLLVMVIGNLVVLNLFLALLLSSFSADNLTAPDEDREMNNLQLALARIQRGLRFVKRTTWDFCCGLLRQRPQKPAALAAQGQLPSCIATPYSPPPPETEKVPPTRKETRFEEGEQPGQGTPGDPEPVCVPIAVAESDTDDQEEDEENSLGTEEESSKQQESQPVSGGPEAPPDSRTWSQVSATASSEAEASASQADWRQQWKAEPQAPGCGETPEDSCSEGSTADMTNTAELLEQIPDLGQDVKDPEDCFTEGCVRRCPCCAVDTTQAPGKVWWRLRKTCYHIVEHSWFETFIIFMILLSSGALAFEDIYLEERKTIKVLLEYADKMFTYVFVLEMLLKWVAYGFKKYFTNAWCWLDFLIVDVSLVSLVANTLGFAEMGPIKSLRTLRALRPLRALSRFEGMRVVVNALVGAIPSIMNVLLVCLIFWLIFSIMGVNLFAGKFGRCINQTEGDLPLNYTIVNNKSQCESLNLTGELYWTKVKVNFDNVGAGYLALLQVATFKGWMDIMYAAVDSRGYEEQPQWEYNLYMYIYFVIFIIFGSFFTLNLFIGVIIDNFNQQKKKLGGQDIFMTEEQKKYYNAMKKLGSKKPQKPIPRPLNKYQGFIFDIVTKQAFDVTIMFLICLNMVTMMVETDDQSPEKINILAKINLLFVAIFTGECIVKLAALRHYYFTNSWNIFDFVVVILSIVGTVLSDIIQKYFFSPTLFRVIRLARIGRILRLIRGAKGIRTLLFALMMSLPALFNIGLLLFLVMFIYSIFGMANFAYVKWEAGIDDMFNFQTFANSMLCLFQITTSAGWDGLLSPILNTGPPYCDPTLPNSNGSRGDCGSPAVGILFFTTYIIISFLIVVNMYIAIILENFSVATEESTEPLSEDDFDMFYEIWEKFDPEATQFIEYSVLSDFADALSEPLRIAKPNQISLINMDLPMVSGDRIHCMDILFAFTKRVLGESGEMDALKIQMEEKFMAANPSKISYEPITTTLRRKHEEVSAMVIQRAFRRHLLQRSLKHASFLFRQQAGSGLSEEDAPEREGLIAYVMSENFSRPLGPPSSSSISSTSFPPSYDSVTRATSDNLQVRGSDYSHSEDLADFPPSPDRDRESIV

[21] = Volume of distribution at steady state in Beagle dog at 1 umol/kg, iv and 2 umol/kg, po; assay type: ADME, organism-based, Canis lupus familiaris; settings: in vivo, read-out: Vdss; in short: as §3
[22] = Half life in human hepatocytes at 2 uM by LCMS analysis; assay type: ADME, cell-based, Hepatocyte
In short: (§4)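 Test compound incubated with human hepatocytes. Intrinsic clearance and half-life derived from compound disappearance.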

[23] = Antiplatelet activity against human platelet assessed as inhibition of collagen-induced platelet rich plasma aggregation by light transmission aggregometry; assay type: functional, cell-free
In short: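 Human platelet rich plasma stimulated with collagen. Aggregation read by light transmission aggregometry in an in-house 96-well plate format.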

[24] = Antiplatelet activity against dog platelet assessed as inhibition of ADP-induced whole blood aggregation by impedance aggregometry; settings: Canis lupus familiaris
[25] = target: Sodium channel protein type 2 subunit alpha (Homo sapiens) (UniProt Q99250); test: Inhibition of human Nav1.2 channel expressed in CHO cells at 20.4 +/- 2.4 uM by patch clamp assay; assay type: cell-based
Chain of Sodium channel protein type 2 subunit alpha (Homo sapiens) (Q99250 whole entry, looked up): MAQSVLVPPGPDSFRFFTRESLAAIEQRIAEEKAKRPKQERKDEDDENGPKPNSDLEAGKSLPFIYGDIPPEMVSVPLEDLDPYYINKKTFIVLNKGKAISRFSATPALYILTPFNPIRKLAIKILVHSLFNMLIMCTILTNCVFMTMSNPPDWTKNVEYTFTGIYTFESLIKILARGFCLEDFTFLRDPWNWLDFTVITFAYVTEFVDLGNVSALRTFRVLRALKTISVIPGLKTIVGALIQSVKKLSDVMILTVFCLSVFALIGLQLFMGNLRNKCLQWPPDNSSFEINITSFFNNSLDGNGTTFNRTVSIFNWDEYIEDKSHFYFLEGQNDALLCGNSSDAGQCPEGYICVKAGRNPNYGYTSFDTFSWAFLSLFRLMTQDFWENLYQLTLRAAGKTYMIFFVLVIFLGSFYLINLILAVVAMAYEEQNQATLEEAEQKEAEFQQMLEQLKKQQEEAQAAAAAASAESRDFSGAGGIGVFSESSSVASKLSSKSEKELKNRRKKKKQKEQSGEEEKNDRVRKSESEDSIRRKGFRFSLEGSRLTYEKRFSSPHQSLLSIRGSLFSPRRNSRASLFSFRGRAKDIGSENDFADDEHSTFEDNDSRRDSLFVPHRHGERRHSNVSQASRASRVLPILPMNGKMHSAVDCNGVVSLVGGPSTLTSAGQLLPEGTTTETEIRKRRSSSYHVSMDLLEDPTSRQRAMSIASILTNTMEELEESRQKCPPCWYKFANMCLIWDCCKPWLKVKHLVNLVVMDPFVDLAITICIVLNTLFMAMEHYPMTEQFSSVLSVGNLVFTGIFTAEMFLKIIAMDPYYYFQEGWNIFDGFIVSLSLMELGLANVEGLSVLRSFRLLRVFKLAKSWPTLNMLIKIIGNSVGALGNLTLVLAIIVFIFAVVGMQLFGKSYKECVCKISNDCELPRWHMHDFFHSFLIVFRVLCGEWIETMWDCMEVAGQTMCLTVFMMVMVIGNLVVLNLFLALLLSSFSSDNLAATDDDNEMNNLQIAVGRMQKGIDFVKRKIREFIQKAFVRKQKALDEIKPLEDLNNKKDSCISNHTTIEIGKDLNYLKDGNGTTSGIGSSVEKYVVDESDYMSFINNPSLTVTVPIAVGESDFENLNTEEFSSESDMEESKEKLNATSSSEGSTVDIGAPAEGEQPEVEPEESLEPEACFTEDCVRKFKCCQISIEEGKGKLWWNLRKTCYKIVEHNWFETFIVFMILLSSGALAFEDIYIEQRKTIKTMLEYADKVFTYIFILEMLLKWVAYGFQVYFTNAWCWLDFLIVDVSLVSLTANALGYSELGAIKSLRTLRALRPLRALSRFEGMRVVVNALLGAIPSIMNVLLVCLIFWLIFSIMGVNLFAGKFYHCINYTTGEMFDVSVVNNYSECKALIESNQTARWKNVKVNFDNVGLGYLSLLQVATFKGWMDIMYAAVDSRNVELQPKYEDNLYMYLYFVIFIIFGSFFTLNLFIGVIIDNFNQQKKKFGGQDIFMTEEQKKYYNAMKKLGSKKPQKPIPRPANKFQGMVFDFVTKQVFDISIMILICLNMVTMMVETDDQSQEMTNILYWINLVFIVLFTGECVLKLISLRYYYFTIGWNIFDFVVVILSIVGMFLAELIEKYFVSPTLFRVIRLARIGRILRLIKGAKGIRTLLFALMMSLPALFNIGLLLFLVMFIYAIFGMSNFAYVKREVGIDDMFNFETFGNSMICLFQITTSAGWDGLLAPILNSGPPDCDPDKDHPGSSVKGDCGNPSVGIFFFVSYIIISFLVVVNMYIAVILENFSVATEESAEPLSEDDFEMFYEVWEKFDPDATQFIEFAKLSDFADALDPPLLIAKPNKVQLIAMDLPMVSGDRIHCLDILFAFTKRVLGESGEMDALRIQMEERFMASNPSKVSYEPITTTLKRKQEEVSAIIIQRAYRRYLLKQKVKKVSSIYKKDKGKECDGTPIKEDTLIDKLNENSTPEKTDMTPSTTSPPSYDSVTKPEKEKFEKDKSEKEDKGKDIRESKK

[26] = test system: Canis familiaris; test: Inhibition of ADP-induced platelet aggregation in iv dosed Beagle dog assessed as bleeding time; assay type: organism-based, Canis lupus familiaris; settings: in vivo; in short: as §2
[27] = Volume of distribution in iv dosed healthy volunteers; assay type: ADME, organism-based; settings: human, in vivo
[28] = Apparent permeability across apical to basolateral side of human Caco2 cells at 10 uM at pH 6.5 by LC-tandem MS analysis; assay type: ADME, cell-based; settings: Caco-2, pH 6.5
In short: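 Caco-2 monolayers, apical-to-basolateral transport at pH 6.5. Result given as apparent permeability (Papp).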

[29] = Half life in iv dosed healthy volunteers plasma; assay type: ADME, organism-based; settings: human
[30] = Lipophilicity, log D of the compound at pH 7.4 by HPLC method; assay type: physicochemical; settings: buffer
In short: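 LogD measured experimentally at pH 7.4 by an HPLC method.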

[31] = test system: Hepatocyte; test: Intrinsic clearance in human hepatocytes at 2 uM by LCMS analysis; assay type: ADME, cell-based; in short: as §4

C[C@@H](Oc1ccccc1)c1cc(C(=O)N(C)CCO)cn2c(=O)cc(N3CCOCC3)nc12
inhibition (INH) [1]: Not Active
Activity [2]: Non-toxic
inhibition (INH) [3]: Not Active
inhibition [4]: inactive
IC50 [5]: 83000 nM
fraction unbound at 18 h [6]: 0.26
fold change (FC) [7]: 3.5
inhibition [8]: inactive
inhibition [9]: inactive
EC80 [10]: 690 nM
solubility [11]: > 1800 µM
bioavailability [12]: 31%
inhibition (INH) [13]: Not Active
IC50 [14]: 1200 nM
IC50 [15]: 400 nM
inhibition [16]: inactive
inhibition [17]: inactive
clearance [18]: 8 mL/min/kg
fraction unbound at 18 h [19]: 0.42
inhibition (INH) [20]: Not Active
Vd [21]: 1.2 L/kg
half-life at 2 µM [22]: > 173 min
IC50 [23]: 210 nM
IC50 [24]: 950 nM
inhibition [25]: inactive
fold change (FC) [26]: 3.5

Cc1cc([C@@H](C)Nc2ccccc2C(=O)O)c2nc(N3CCOCC3)cc(=O)n2c1 [AZD-6482]
fraction unbound at 18 h [6]: 0.08
Vd [27]: 40 L
Papp A→B at 10 µM [28]: 18 ×10⁻⁶ cm/s
half-life [29]: 5 min
solubility [11]: 100 µM (≈ 40.8 µg/mL)
IC50 [14]: 270 nM
clearance [18]: 17 mL/min/kg
logD [30]: 0.75
fraction unbound at 18 h [19]: 0.1
Vd [21]: 14 L/kg
half-life at 2 µM [22]: 40 min
Intrinsic clearance (CLint) [31]: 17.5 µL/min
IC50 [23]: 280 nM
